Measurements published in ChEMBL document CHEMBL1147110, “Antifungal drug susceptibility profile of Pichia anomala isolates from patients presenting with nosocomial fungemia” (2007).

Assays:
Format in all cases: functional
Wickerhamomyces anomalus [1] = assay: Antimicrobial susceptibility of Pichia anomala from nosocomial fungemia patient assessed as percent susceptible isolates at 0.015 ug/ml by EUCAST method
How it was run: (§1)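 EUCAST broth microdilution on the same 58 P. anomala isolates (52 bloodstream isolates from Brazil, Argentina and Spain; 6 from USA). MICs were read spectrophotometrically at 530 nm after 24 h incubation. Endpoints were complete or nearly complete (≥95%) inhibition for amphotericin B, and ≥50% inhibition for azoles and caspofungin, relative to drug-free control. Isolates were tallied as cumulative % per MIC.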

Wickerhamomyces anomalus [2] = assay: Antimicrobial susceptibility of Pichia anomala from nosocomial fungemia patient assessed as percent susceptible isolates at 0.03 ug/ml by EUCAST method; how it was run: as §1
Wickerhamomyces anomalus [3] = assay: Antimicrobial susceptibility of Pichia anomala from nosocomial fungemia patient assessed as percent susceptible isolates at 0.06 ug/ml by EUCAST method; how it was run: as §1
Wickerhamomyces anomalus [4] = assay: Antimicrobial susceptibility of Pichia anomala from nosocomial fungemia patient assessed as percent susceptible isolates at 0.12 ug/ml by EUCAST method; how it was run: as §1
Wickerhamomyces anomalus [5] = assay: Antimicrobial susceptibility of Pichia anomala from nosocomial fungemia patient assessed as percent susceptible isolates at 0.25 ug/ml by EUCAST method
How it was run: (§2)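 58 P. anomala isolates (52 unrelated bloodstream isolates from Brazil, Argentina and Spain; 6 from unknown US clinical specimens). EUCAST broth microdilution, 24 h incubation, spectrophotometric reading at 530 nm. The MIC endpoint was ≥95% inhibition versus the drug-free control for the polyene and ≥50% for azoles and the echinocandin. Cumulative % of isolates inhibited at each MIC was recorded.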

Wickerhamomyces anomalus [6] = assay: Antimicrobial susceptibility of Pichia anomala from nosocomial fungemia patient assessed as percent susceptible isolates at 0.5 ug/ml by EUCAST method; how it was run: as §1
Wickerhamomyces anomalus [7] = assay: Antimicrobial susceptibility of Pichia anomala from nosocomial fungemia patient assessed as percent susceptible isolates at 1 ug/ml by EUCAST method; how it was run: as §1
Wickerhamomyces anomalus [8] = assay: Antimicrobial susceptibility of Pichia anomala from nosocomial fungemia patient assessed as percent susceptible isolates by CLSI method
How it was run: as §2, with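 “CLSI” for “EUCAST”, “48” for “24”, “read” for “spectrophotometric reading”, “well” for “control”, “recorded, with susceptibility assigned by CLSI interpretive criteria.” for “recorded.”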

Wickerhamomyces anomalus [9] = assay: Antimicrobial susceptibility of Pichia anomala from nosocomial fungemia patient assessed as percent susceptible isolates by EUCAST method; how it was run: as §1
Wickerhamomyces anomalus [10] = assay: Antimicrobial susceptibility of Pichia anomala from nosocomial fungemia patient assessed as percent susceptible isolates at 0.015 ug/ml by CLSI method
How it was run: (§3)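 CLSI broth microdilution on 58 P. anomala isolates: 52 unrelated bloodstream isolates (36 Brazil, 13 Argentina, 3 Spain) and 6 from unknown clinical specimens (USA). Fluconazole was tested at 0.12–64 µg/ml. MICs were read spectrophotometrically at 530 nm after 48 h. Endpoints were ≥95% inhibition vs drug-free control for amphotericin B, and ≥50% for azoles and caspofungin. Results are given as cumulative % of isolates at each MIC.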

Wickerhamomyces anomalus [11] = assay: Antimicrobial susceptibility of Pichia anomala from nosocomial fungemia patient assessed as percent susceptible isolates at 0.03 ug/ml by CLSI method; how it was run: as §3
Wickerhamomyces anomalus [12] = assay: Antimicrobial susceptibility of Pichia anomala from nosocomial fungemia patient assessed as percent susceptible isolates at 0.06 ug/ml by CLSI method; how it was run: as §3
Wickerhamomyces anomalus [13] = assay: Antimicrobial susceptibility of Pichia anomala from nosocomial fungemia patient assessed as percent susceptible isolates at 0.12 ug/ml by CLSI method
How it was run: as §2, with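 “CLSI” for “EUCAST”, “48” for “24”, “read” for “spectrophotometric reading”, “well” for “control”, “recorded, with susceptibility assigned by CLSI interpretive criteria.” for “recorded.”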

Wickerhamomyces anomalus [14] = assay: Antimicrobial susceptibility of Pichia anomala from nosocomial fungemia patient assessed as percent susceptible isolates at 0.25 ug/ml by CLSI method; how it was run: as §3
Wickerhamomyces anomalus [15] = assay: Antimicrobial susceptibility of Pichia anomala from nosocomial fungemia patient assessed as percent susceptible isolates at 0.5 ug/ml by CLSI method
How it was run: as §2, with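 “CLSI” for “EUCAST”, “48” for “24”, “read” for “spectrophotometric reading”, “well” for “control”, “recorded, with susceptibility assigned by CLSI interpretive criteria.” for “recorded.”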

Wickerhamomyces anomalus [16] = assay: Antimicrobial susceptibility of Pichia anomala from nosocomial fungemia patient assessed as percent susceptible isolates at 1 ug/ml by CLSI method; how it was run: as §3
Wickerhamomyces anomalus [17] = assay: Antimicrobial susceptibility of Pichia anomala from nosocomial fungemia patient assessed as percent susceptible isolates at 16 ug/ml by CLSI method
How it was run: as §2, with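 “CLSI” for “EUCAST”, “48” for “24”, “read” for “spectrophotometric reading”, “well” for “control”, “recorded, with susceptibility assigned by CLSI interpretive criteria.” for “recorded.”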

Wickerhamomyces anomalus [18] = assay: Antimicrobial susceptibility of Pichia anomala from nosocomial fungemia patient assessed as percent susceptible isolates at 2 ug/ml by EUCAST method; how it was run: as §2
Wickerhamomyces anomalus [19] = assay: Antimicrobial susceptibility of Pichia anomala from nosocomial fungemia patient assessed as percent susceptible isolates at 4 ug/ml by EUCAST method; how it was run: as §2
Wickerhamomyces anomalus [20] = assay: Antimicrobial susceptibility of Pichia anomala from nosocomial fungemia patient assessed as percent susceptible isolates at 8 ug/ml by EUCAST method; how it was run: as §2
Wickerhamomyces anomalus [21] = assay: Antimicrobial susceptibility of Pichia anomala from nosocomial fungemia patient assessed as percent susceptible isolates at 16 ug/ml by EUCAST method; how it was run: as §2
Wickerhamomyces anomalus [22] = assay: Antimicrobial susceptibility of Pichia anomala from nosocomial fungemia patient assessed as percent susceptible isolates at 2 ug/ml by CLSI method
How it was run: as §2, with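 “CLSI” for “EUCAST”, “48” for “24”, “read” for “spectrophotometric reading”, “well” for “control”, “recorded, with susceptibility assigned by CLSI interpretive criteria.” for “recorded.”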

Wickerhamomyces anomalus [23] = assay: Antimicrobial susceptibility of Pichia anomala from nosocomial fungemia patient assessed as percent susceptible isolates at 4 ug/ml by CLSI method
How it was run: as §2, with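 “CLSI” for “EUCAST”, “48” for “24”, “read” for “spectrophotometric reading”, “well” for “control”, “recorded, with susceptibility assigned by CLSI interpretive criteria.” for “recorded.”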

Wickerhamomyces anomalus [24] = assay: Antimicrobial susceptibility of Pichia anomala from nosocomial fungemia patient assessed as percent susceptible isolates at 8 ug/ml by CLSI method
How it was run: as §2, with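 “CLSI” for “EUCAST”, “48” for “24”, “read” for “spectrophotometric reading”, “well” for “control”, “recorded, with susceptibility assigned by CLSI interpretive criteria.” for “recorded.”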

| SMILES | Activity (Wickerhamomyces anomalus [1]) | Activity (Wickerhamomyces anomalus [2]) | Activity (Wickerhamomyces anomalus [3]) | Activity (Wickerhamomyces anomalus [4]) | Activity (Wickerhamomyces anomalus [5]) | Activity (Wickerhamomyces anomalus [6]) | Activity (Wickerhamomyces anomalus [7]) | Activity (Wickerhamomyces anomalus [8]) | Activity (Wickerhamomyces anomalus [9]) | Activity (Wickerhamomyces anomalus [10]) | Cumulative percent of isolates inhibited (Wickerhamomyces anomalus [11]) | Cumulative percent of isolates inhibited (Wickerhamomyces anomalus [12]) | Activity (Wickerhamomyces anomalus [13]) | Cumulative percent of isolates inhibited (Wickerhamomyces anomalus [14]) | Cumulative percent of isolates inhibited (Wickerhamomyces anomalus [15]) | Activity (Wickerhamomyces anomalus [16]) | further results |
| --- | --- | --- | --- | --- | --- | --- | --- | --- | --- | --- | --- | --- | --- | --- | --- | --- | --- |
| C[C@@H]1[C@H](O)[C@@H](C)/C=C/C=C/C=C/C=C/C=C/C=C/C=C/[C@H](O[C@@H]2O[C@H](C)[C@@H](O)[C@H](N)[C@@H]2O)C[C@@H]2O[C@](O)(C[C@@H](O)C[C@@H](O)[C@H](O)CC[C@@H](O)C[C@@H](O)CC(=O)O[C@H]1C)C[C@H](O)[C@H]2C(=O)O [AMPHOTERICIN B] | 0% | 0% | 0% | 15.5% | 55.1% | 94.7% | 100% | 100% | 100% | 0% | 0% | 0% | 12% | 36% | 88% | 100% |  |
| CC[C@H](C)C[C@H](C)CCCCCCCCC(=O)N[C@H]1C[C@@H](O)[C@@H](NCCN)NC(=O)[C@@H]2[C@@H](O)CCN2C(=O)[C@H]([C@H](O)CCN)NC(=O)[C@H]([C@H](O)[C@@H](O)c2ccc(O)cc2)NC(=O)[C@@H]2C[C@@H](O)CN2C(=O)[C@H]([C@@H](C)O)NC1=O [CASPOFUNGIN] | 0% | 12% | 70.6% | 100% |  |  |  | 100% | 100% | 0% | 1.7% | 17.2% | 84.5% | 100% |  |  |  |
| OC(Cn1cncn1)(Cn1cncn1)c1ccc(F)cc1F [FLUCONAZOLE] | 0% | 0% | 0% | 0% | 0% | 0% | 0% | 96.6% | 93% | 0% |  |  | 0% |  | 0% | 0% | Activity (Wickerhamomyces anomalus [17]): 100%; Activity (Wickerhamomyces anomalus [18]): 22.4%; Activity (Wickerhamomyces anomalus [19]): 55.1%; Activity (Wickerhamomyces anomalus [20]): 96.5%; Activity (Wickerhamomyces anomalus [21]): 100%; Activity (Wickerhamomyces anomalus [11]): 0%; Activity (Wickerhamomyces anomalus [12]): 0%; Activity (Wickerhamomyces anomalus [14]): 0%; Activity (Wickerhamomyces anomalus [22]): 15.5%; Activity (Wickerhamomyces anomalus [23]): 56.8%; Activity (Wickerhamomyces anomalus [24]): 93% |
| CCC(C)n1ncn(-c2ccc(N3CCN(c4ccc(OCC5COC(Cn6cncn6)(c6ccc(Cl)cc6Cl)O5)cc4)CC3)cc2)c1=O (stereo not given) [ITRACONAZOLE] | 0% | 0% | 7% | 39.5% | 91.2% | 98.2% | 100% | 36.2% | 39.6% | 1.7% | 0% | 12% | 36.1% | 74.1% | 96.5% | 100% |  |
| C[C@@H](c1ncncc1F)[C@](O)(Cn1cncn1)c1ccc(F)cc1F [VORICONAZOLE] | 0% | 3.4% | 29.3% | 65.5% | 100% |  |  | 100% | 100% | 0% | 3.4% | 18.9% | 39.6% | 96.5% | 100% |  |  |
